Experimental findings from ChEMBL document CHEMBL1128545, “Effect of a chiral 4-alkyl substituent in hallucinogenic amphetamines” (J Med Chem, 1995) are described below.

For test [1], the species on record is Rattus norvegicus. The test is described as follows: Potency against LSD trained rat, activity is expressed as ED50. The format is functional.
Test [2] deals with Rattus norvegicus. Description: Percentage of rats selecting the drug lever (% SDL) for dose 5.22(umol/kg). It is filed as functional. The method, boiled down:
(§1)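 Drugs are given ip in saline. Test sessions run under extinction and end at 50 presses on one lever. Rats must hold 85% accuracy on training days. The read-out is the percentage of rats choosing the drug lever at each dose.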

Test [3] concerns Rattus norvegicus. Description: Percentage of rats selecting the drug lever (% SDL) for dose 3.48(umol/kg). The format is functional. The method, boiled down: as §1
Test [4] is described as follows: Hill coefficient of the compound. The method, boiled down:
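Rat frontal cortex (male Sprague–Dawley) homogenized in 0.32 M sucrose, preincubated twice 10 min at 37 °C; assay in 50 mM Tris HCl pH 7.4 with EDTA, ascorbate, 10 mM MgCl2, 10 µM pargyline, 200–400 µg protein. Displacement of 0.25 nM [125I]-(R)-DOI, 15 min at 37 °C, GF/C filtration, γ-counting. Triplicates, 3–4 experiments; parameters fitted by EBDA/LIGAND.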

For test [5], the target named is Serotonin 2 (5-HT2) receptor (Rattus norvegicus, UniProt P30994+P08909+P14842). The test is described as follows: Binding affinity against 5-hydroxytryptamine 2 receptor from rat frontal cortex using [125]-(R)-DOI as radioligand. The format is tissue-based. The method, boiled down: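 Rat frontal cortex (male Sprague–Dawley) homogenized in 0.32 M sucrose, preincubated twice 10 min at 37 °C; assay in 50 mM Tris HCl pH 7.4 with EDTA, ascorbate, 10 mM MgCl2, 10 µM pargyline, 200–400 µg protein. Triplicates, 3–4 experiments; parameters fitted by EBDA/LIGAND.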

Test [6] deals with Rattus norvegicus. Description: Percentage of rats selecting the drug lever (% SDL) for dose 0.87(umol/kg). It is filed as functional. The method, boiled down:
as §1

Test [7] has as its system Rattus norvegicus. The test is described as follows: Percentage of rats selecting the drug lever (% SDL) for dose 1.74(umol/kg). The format is functional. The procedure, abridged: as §1
Test [8] has as its system Rattus norvegicus. Description: Percentage of rats selecting the drug lever (% SDL) for dose 13.91(umol/kg). The format is functional. The method, boiled down: as §1
Test [9] concerns Rattus norvegicus. Description: Percentage of rats selecting the drug lever (% SDL) for dose 6.96(umol/kg). The format is functional. The procedure, abridged:
as §1

For test [10], the system named is Rattus norvegicus. The test is described as follows: Percentage of rats selecting the drug lever (% SDL) for dose 3.48 (umol/kg). It is filed as functional. The procedure, abridged: as §1
Test [11] relates to Rattus norvegicus. Description: Percentage of rats selecting the drug lever (% SDL) for dose 0.024(umol/kg). The format is functional. The method, boiled down: as §1
For test [12], the system named is Rattus norvegicus. The test is described as follows: Percentage of rats selecting the drug lever (% SDL) for dose 0.186 (umol/kg). The format is functional. The method, boiled down:
as §1

Test [13] deals with Rattus norvegicus. Description: Percentage of rats selecting the drug lever (% SDL) for dose 0.047(umol/kg). It is filed as functional. The procedure, abridged:
as §1

The test system of test [14] is Rattus norvegicus. The test is described as follows: Percentage of rats selecting the drug lever (% SDL) for dose 0.012 (umol/kg). It is filed as functional. The method, boiled down: as §1
For test [15], the system named is Rattus norvegicus. Description: Percentage of rats selecting the drug lever (% SDL) for dose 0.093(umol/kg). The format is functional. The procedure, abridged:
as §1

Test [16] relates to Rattus norvegicus. The test is described as follows: Percentage of rats selecting the drug lever (% SDL) for dose 1.02(umol/kg). The format is functional. The procedure, abridged:
as §1

Test [17] concerns Rattus norvegicus. The test is described as follows: Percentage of rats selecting the drug lever (% SDL) for dose 0.51(umol/kg). The format is functional. The procedure, abridged:
as §1

Test [18] relates to Rattus norvegicus. Description: Percentage of rats selecting the drug lever (% SDL) for dose 0.77(umol/kg). It is filed as functional. The procedure, abridged:
as §1

For test [19], the system named is Rattus norvegicus. The test is described as follows: Percentage of rats selecting the drug lever (% SDL) for dose 2.04(umol/kg). The format is functional. The method, boiled down: as §1

Turning to `CC[C@@H](C)c1cc(OC)c(CC(C)N)cc1OC` (stereo partly drawn), the 50% effect level in test [1] (ED50) was put at a dose of 3.08 µmol/kg. Moreover, the SDL in test [2] is 80%; in [3], 50%; in test [6], 0%; in test [7], 25%. The Hill coefficient – broadly, the slope factor of the fitted curve – in test [4] came out at 1. In addition, the Ki (in general, the equilibrium dissociation constant of an inhibitor or competing ligand from its target) in test [5] stood at 7.84 nM.

For `CC[C@H](C)c1cc(OC)c(CC(C)N)cc1OC` (stereo partly drawn), the ED50 (in general, the midpoint of the dose-response relation) in [1] was 4.76 µmol/kg. Also, in test [4], the Hill coefficient was 1.06. Further, the inhibition constant Ki in test [5] was determined as 7.87 nM.

`CCC(C)c1cc(OC)c(CC(C)N)cc1OC` (stereo not drawn) returned an ED50 in test [1] of 3.69 µmol/kg. The SDL in test [8] is given as 90%; in test [7] it was 18%; in test [9], 70%; in test [10], 60%.

On to `CCN(CC)C(=O)[C@@H]1C=C2c3cccc4[nH]cc(c34)C[C@H]2N(C)C1` [LYSERGIDE], for which the ED50 in test [1] was determined as 0.02 µmol/kg. For the same molecule, the SDL in test [11] is on record as 13%; in test [12], 100%; in test [13], 38%; in [14], 13%; in [15], 89%. This molecule came in with a Hill coefficient in [4] of 1.18.

Consider `COc1cc(CC(C)N)c(OC)cc1C` (stereo not drawn) [DOM], for which the SDL in test [16] turned out to be 67%; in [17] it was 13%; in [18], 67%; in test [19], 100%. Besides, the ED50 in test [1] came to 0.61 µmol/kg. This molecule also yielded a Hill coefficient in [4] of 0.89.
